In brackets after ≈: the same amount, converted by molar mass. Activity calls are given as the source filed them. No cut-off for these calls is given here.
Key:
Staphylococcus aureus = assay: Antibacterial activity against Staphylococcus aureus ATCC 29213 assessed as bacterial growth inhibition incubated for 16 to 18 hrs by CLSI based antibiotic susceptibility testing method; type: functional; conditions: time 16-18 hrs
Outline: (§1)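 Broth microdilution in cation-adjusted Mueller-Hinton broth. Compounds were tested at […], with levofloxacin as reference and medium-only controls. Plates were incubated at 37 °C for 16-18 h. MIC was the lowest concentration with no visible growth; three independent determinations, each in duplicate.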

[1] = system: Mycobacterium tuberculosis; assay: Antimycobacterial activity against Mycobacterium tuberculosis H37Rv ATCC 27294 assessed as bacterial growth inhibition incubated for 7 days by resazurin dye based broth microdilution method; type: functional; conditions: H37Rv ATCC 27294, 168 h, time 7 day
Outline: (§2)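 Broth microdilution in Middlebrook 7H9 with 10% ADC-Tween-80 (0.2% glycerol, 0.05% Tween-80), inoculum ~10⁶ cfu/mL. Compounds came from 10 mg/mL DMSO stocks and were tested as two-fold serial dilutions at 37 °C, 7 days for M. tuberculosis H37Rv and 72 h for NTM. Growth was read visually with PrestoBlue resazurin dye; MIC was the lowest concentration preventing growth. Triplicate determinations, each in duplicate.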

Escherichia coli = assay: Antibacterial activity against Escherichia coli ATCC 25922 assessed as bacterial growth inhibition incubated for 16 to 18 hrs by CLSI based antibiotic susceptibility testing method; type: functional, organism-based; conditions: time 16-18 hrs; outline: as §1
Klebsiella pneumoniae = assay: Antibacterial activity against Klebsiella pneumoniae BAA 1705 assessed as bacterial growth inhibition incubated for 16 to 18 hrs by CLSI based antibiotic susceptibility testing method; type: functional, organism-based; conditions: time 16-18 hrs; outline: as §1
Acinetobacter baumannii = assay: Antibacterial activity against Acinetobacter baumannii BAA 1605 assessed as bacterial growth inhibition incubated for 16 to 18 hrs by CLSI based antibiotic susceptibility testing method; type: functional, organism-based; conditions: time 16-18 hrs; outline: as §1
Pseudomonas aeruginosa = assay: Antibacterial activity against Pseudomonas aeruginosa ATCC 27853 assessed as bacterial growth inhibition incubated for 16 to 18 hrs by CLSI based antibiotic susceptibility testing method; type: functional, organism-based; conditions: time 16-18 hrs; outline: as §1
[2] = system: Mycobacteroides abscessus; assay: Antimycobacterial activity against Mycobacterium abscessus ATCC 19977 assessed as bacterial growth inhibition incubated for 72 hrs by resazurin dye based broth microdilution method; type: functional, organism-based; outline: as §2
[3] = system: Mycolicibacterium fortuitum; assay: Antimycobacterial activity against Mycobacterium fortuitum ATCC 6841 assessed as bacterial growth inhibition incubated for 72 hrs by resazurin dye based broth microdilution method; type: functional, organism-based; outline: as §2
Mycobacteroides chelonae = assay: Antimycobacterial activity against Mycobacteroides chelonae ATCC 35752 assessed as bacterial growth inhibition incubated for 72 hrs by resazurin dye based broth microdilution method; type: functional, organism-based; outline: as §2

SMILES | MIC (Staphylococcus aureus) | MIC [1] | growth inhibition (GI) (Escherichia coli) | growth inhibition (GI) (Klebsiella pneumoniae) | growth inhibition (GI) (Acinetobacter baumannii) | growth inhibition (GI) (Pseudomonas aeruginosa) | growth inhibition (GI) [2] | growth inhibition (GI) [3] | growth inhibition (GI) (Mycobacteroides chelonae)
O=C(Nc1ccc(Cl)cc1)N1CCN(CCN2C(=O)c3cccc4cccc(c34)C2=O)CC1 | > 64 µg/mL | 8 µg/mL (≈ 17.3 µM) | inactive | inactive | inactive | inactive | inactive | inactive | inactive
O=C(CN1C(=O)c2cccc3cccc(c23)C1=O)N1CCC(NC(=S)NC23CC4CC(CC(C4)C2)C3)CC1 | 4 µg/mL (≈ 7.54 µM) | 32 µg/mL (≈ 60.3 µM) | inactive | inactive | inactive | inactive | inactive | inactive | inactive
O=C(CCN1C(=O)c2cccc3cccc(c23)C1=O)N1CCN(C(=S)Nc2ccccc2Cl)CC1 | > 64 µg/mL | > 64 µg/mL | inactive | inactive | inactive | inactive | inactive | inactive | inactive
O=C(CCN1C(=O)c2cccc3cccc(c23)C1=O)N1CCN(C(=S)Nc2ccc(Cl)cc2)CC1 | > 64 µg/mL | 64 µg/mL (≈ 126 µM) | inactive | inactive | inactive | inactive | inactive | inactive | inactive
Cc1ccc(NC(=S)N2CCN(C(=O)CCN3C(=O)c4cccc5cccc(c45)C3=O)CC2)cc1 | > 64 µg/mL | > 64 µg/mL | inactive | inactive | inactive | inactive | inactive | inactive | inactive
CC(C)NC(=S)N1CCN(CCN2C(=O)c3cccc4cccc(c34)C2=O)CC1 | > 64 µg/mL | > 64 µg/mL | inactive | inactive | inactive | inactive | inactive | inactive | inactive
O=C1c2cccc3cccc(c23)C(=O)N1CCN1CCN(C(=S)Nc2ccccc2Cl)CC1 | > 64 µg/mL | > 64 µg/mL | inactive | inactive | inactive | inactive | inactive | inactive | inactive
O=C(CN1C(=O)c2cccc3cccc(c23)C1=O)NC1CCN(C(=S)NC2CCCC2)CC1 | > 64 µg/mL | > 64 µg/mL | inactive | inactive | inactive | inactive | inactive | inactive | inactive
NCC[C@H](O)C(=O)N[C@@H]1C[C@H](N)[C@@H](O[C@H]2O[C@H](CN)[C@@H](O)[C@H](O)[C@H]2O)[C@H](O)[C@H]1O[C@H]1O[C@H](CO)[C@@H](O)[C@H](N)[C@H]1O [AMIKACIN] | – | 0.5 µg/mL (≈ 0.854 µM) | – | – | – | – | inactive | inactive | inactive
O=C(Nc1ccccc1)N1CCN(CCN2C(=O)c3cccc4cccc(c34)C2=O)CC1 | 8 µg/mL (≈ 18.7 µM) | 32 µg/mL (≈ 74.7 µM) | inactive | inactive | inactive | inactive | inactive | inactive | inactive
O=C(CCN1C(=O)c2cccc3cccc(c23)C1=O)NC1CCN(C(=S)Nc2ccc(Cl)cc2)CC1 | > 64 µg/mL | > 64 µg/mL | inactive | inactive | inactive | inactive | inactive | inactive | inactive
NNC(=O)c1ccncc1 [ISONIAZID] | – | 0.03 µg/mL (≈ 0.219 µM) | – | – | – | – | inactive | inactive | inactive
Cc1ccc(NC(=S)N2CCN(CCN3C(=O)c4cccc5cccc(c45)C3=O)CC2)cc1 | > 64 µg/mL | > 64 µg/mL | inactive | inactive | inactive | inactive | inactive | inactive | inactive
O=C(CN1C(=O)c2cccc3cccc(c23)C1=O)N1CCN(C(=S)Nc2ccc(Cl)cc2)CC1 | > 64 µg/mL | 8 µg/mL (≈ 16.2 µM) | inactive | inactive | inactive | inactive | inactive | inactive | inactive
O=C1c2cccc3cccc(c23)C(=O)N1CCN1CCN(C(=S)Nc2ccc(Cl)cc2)CC1 | > 64 µg/mL | > 64 µg/mL | inactive | inactive | inactive | inactive | inactive | inactive | inactive
CC[C@@H](CO)NCCN[C@@H](CC)CO [ETHAMBUTOL] | – | 2 µg/mL (≈ 9.79 µM) | – | – | – | – | inactive | inactive | inactive
CN[C@@H]1[C@H](O[C@H]2[C@H](O[C@H]3[C@H](O)[C@@H](O)[C@H](N=C(N)N)[C@@H](O)[C@@H]3N=C(N)N)O[C@@H](C)[C@]2(O)C=O)O[C@@H](CO)[C@H](O)[C@H]1O [STREPTOMYCIN] | – | 1 µg/mL (≈ 1.72 µM) | – | – | – | – | inactive | inactive | inactive
CO[C@H]1/C=C/O[C@@]2(C)Oc3c(C)c(O)c4c(O)c(c(/C=N/N5CCN(C)CC5)c(O)c4c3C2=O)NC(=O)/C(C)=C\C=C\[C@H](C)[C@H](O)[C@@H](C)[C@@H](O)[C@@H](C)[C@H](OC(C)=O)[C@@H]1C [RIFAMPIN] | – | 0.03 µg/mL (≈ 0.0365 µM) | – | – | – | – | inactive | inactive | inactive
